From ChEMBL document CHEMBL3351861, “New synthetic sulfone derivatives inhibit growth, adhesion and the leucine arylamidase APE2 gene expression of Candida albicans in vitro” (2015)
Converted amounts (≈) assume the structure as drawn.

What was measured:
Candida albicans [1] = test: Antifungal activity against Candida albicans CAI4 expressing delta-cph1 gene assessed as growth inhibition at 0.25 ug/ml by CLSI M27-A3 method; assay type: functional; conditions: read-out: GI
How it was run: (§1)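 CLSI M27-A3 broth microdilution in RPMI, read after 48 h. Strains pre-grown 18 h in YEPD at 30°C. Final inoculum 0.5×10^2–2.5×10^3 cells/ml. Two-fold dilutions in RPMI came from a 1600 µg/ml stock in water with 9% DMSO; final DMSO was 0.09%. OD405 read, % inhibition = 100 − (CTW−SCW)/(GCW−SCW). Triplicate on three occasions, mean±SD.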

Candida albicans [2] = test: Antifungal activity against Candida albicans CAI4 expressing delta-cph1 (CPH1) gene assessed as growth inhibition at 0.25 ug/ml by CLSI M27-A3 method; assay type: functional; conditions: read-out: GI; how it was run: as §1
Candida albicans [3] = test: Antifungal activity against Candida albicans CAI4 expressing delta-efg1 (EFG1) gene assessed as growth inhibition at 0.25 ug/ml by CLSI M27-A3 method; assay type: functional; conditions: read-out: GI; how it was run: as §1
Candida albicans [4] = test: Antifungal activity against Candida albicans CAI4 expressing delta-cph1/delta-efg1 gene assessed as growth inhibition at 0.25 ug/ml by CLSI M27-A3 method; assay type: functional; conditions: read-out: GI; how it was run: as §1
Candida albicans [5] = test: Antifungal activity against Candida albicans CAI4 expressing delta-efg1 gene assessed as growth inhibition at by CLSI M27-A3 method; assay type: functional
How it was run: (§2)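 CLSI M27-A3 broth microdilution in RPMI. Final inoculum 0.5×10^2 to 2.5×10^3 cells/ml. Seven two-fold concentrations from 0.25 to 16 µg/ml, with DMSO held at 0.09% (v/v) in all wells. Compound-free growth controls and sterility controls are run for each strain. […] Triplicate on three occasions.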

Candida albicans [6] = test: Antifungal activity against Candida albicans CAI4 expressing delta-cph1/delta-efg1 (EFG1) gene assessed as growth inhibition at by CLSI M27-A3 method; assay type: functional
Candida albicans [7] = test: Antifungal activity against Candida albicans 90028 assessed as growth inhibition at 16 ug/ml by CLSI M27-A3 method; assay type: functional; conditions: read-out: GI; how it was run: as §1
Candida albicans [8] = test: Antifungal activity against Candida albicans CAI4 expressing delta-cph1 (CPH1) gene assessed as growth inhibition at 16 ug/ml by CLSI M27-A3 method; assay type: functional; conditions: read-out: GI; how it was run: as §1
Candida albicans [9] = test: Antifungal activity against Candida albicans CAI4 expressing delta-cph1/delta-efg1 gene assessed as growth inhibition at 16 ug/ml by CLSI M27-A3 method; assay type: functional; conditions: read-out: GI; how it was run: as §1
Candida albicans [10] = test: Antifungal activity against Candida albicans CAI4 expressing delta-cph1 (CPH1) gene assessed as growth inhibition at 8 ug/ml by CLSI M27-A3 method; assay type: functional; conditions: read-out: GI; how it was run: as §1
Candida albicans [11] = test: Antifungal activity against Candida albicans CAI4 expressing delta-cph1/delta-efg1 gene assessed as growth inhibition at 8 ug/ml by CLSI M27-A3 method; assay type: functional; conditions: read-out: GI; how it was run: as §1
Candida albicans [12] = test: Antifungal activity against Candida albicans CAI4 expressing delta-cph1 gene assessed as growth inhibition at 4 ug/ml by CLSI M27-A3 method; assay type: functional; conditions: read-out: GI; how it was run: as §1
Candida albicans [13] = test: Antifungal activity against Candida albicans CAI4 expressing delta-efg1 gene assessed as growth inhibition at 4 ug/ml by CLSI M27-A3 method; assay type: functional; conditions: read-out: GI; how it was run: as §2
Candida albicans [14] = test: Antifungal activity against Candida albicans CAI4 expressing delta-efg1 (EFG1) gene assessed as growth inhibition at 2 ug/ml by CLSI M27-A3 method; assay type: functional; conditions: read-out: GI; how it was run: as §1
Candida albicans [15] = test: Antifungal activity against Candida albicans 90028 assessed as growth inhibition at 1 ug/ml by CLSI M27-A3 method; assay type: functional; conditions: read-out: GI; how it was run: as §1
Candida albicans [16] = test: Antifungal activity against Candida albicans CAI4 expressing delta-cph1 (CPH1) gene assessed as growth inhibition at 1 ug/ml by CLSI M27-A3 method; assay type: functional; conditions: read-out: GI; how it was run: as §1
Candida albicans [17] = test: Antifungal activity against Candida albicans CAI4 expressing delta-efg1 (EFG1) gene assessed as growth inhibition at 1 ug/ml by CLSI M27-A3 method; assay type: functional; conditions: read-out: GI; how it was run: as §1
Candida albicans [18] = test: Antifungal activity against Candida albicans 90028 assessed as growth inhibition at 0.5 ug/ml by CLSI M27-A3 method; assay type: functional; conditions: read-out: GI; how it was run: as §1
Candida albicans [19] = test: Antifungal activity against Candida albicans CAI4 expressing delta-efg1 gene assessed as growth inhibition at 0.5 ug/ml by CLSI M27-A3 method; assay type: functional; conditions: read-out: GI; how it was run: as §1
Candida albicans [20] = test: Antifungal activity against Candida albicans CAI4 expressing delta-efg1 (EFG1) gene assessed as growth inhibition at 0.5 ug/ml by CLSI M27-A3 method; assay type: functional; conditions: read-out: GI; how it was run: as §1
Candida albicans [21] = test: Antifungal activity against Candida albicans CAI4 expressing delta-cph1/delta-efg1 (EFG1) gene assessed as growth inhibition at 0.5 ug/ml by CLSI M27-A3 method; assay type: functional; conditions: read-out: GI; how it was run: as §1
Candida albicans [22] = test: Inhibition of cell adhesion of compound pre-treated Candida albicans CAI4 expressing delta-efg1 gene to human Caco2 cells assessed as cell adhesion level at 16 ug/ml pre-incubated for 18 hrs by colony counting method (reference value: 2.1 +/- 3.52%); assay type: functional, Caco-2; parameters: scale not given: the % may be the effect or the level left
Candida albicans [23] = test: Inhibition of cell adhesion of compound pre-treated Candida albicans CAI4 expressing delta-efg1/delta-cph1 gene to human Caco2 cells assessed as cell adhesion level at 16 ug/ml pre-incubated for 18 hrs by colony counting method (reference value: 1.22 +/- 0.78%); assay type: functional, Caco-2; parameters: scale not given: the % may be the effect or the level left
Candida albicans [24] = test: Inhibition of cell adhesion of compound pre-treated Candida albicans CAI4 expressing delta-cph1/delta-efg1 (EFG1) gene to human Caco2 cells assessed as cell adhesion level at 16 ug/ml pre-incubated for 18 hrs by colony counting method (reference value: 1.24 +/- 1.06%); assay type: functional, Caco-2; parameters: scale not given: the % may be the effect or the level left
Candida albicans [25] = test: Inhibition of cell adhesion of compound pre-treated Candida albicans 90028 to human Caco2 cells assessed as cell adhesion level at 8 ug/ml pre-incubated for 18 hrs by colony counting method (reference value: 1.58 +/- 0.67%); assay type: functional, Caco-2; parameters: scale not given: the % may be the effect or the level left
Candida albicans [26] = test: Inhibition of cell adhesion of compound pre-treated Candida albicans CAI4 expressing delta-efg1 gene to human Caco2 cells assessed as cell adhesion level at 8 ug/ml pre-incubated for 18 hrs by colony counting method (reference value: 2.1 +/- 3.52%); assay type: functional, Caco-2; parameters: scale not given: the % may be the effect or the level left
Candida albicans [27] = test: Inhibition of cell adhesion of compound pre-treated Candida albicans CAI4 expressing delta-efg1 gene to human Caco2 cells assessed as cell adhesion level at 4 ug/ml pre-incubated for 18 hrs by colony counting method (reference value: 2.1 +/- 3.52%); assay type: functional, Caco-2; parameters: scale not given: the % may be the effect or the level left
Candida albicans [28] = test: Inhibition of cell adhesion of compound pre-treated Candida albicans CAI4 expressing delta-efg1/delta-cph1 gene to human Caco2 cells assessed as cell adhesion level at 4 ug/ml pre-incubated for 18 hrs by colony counting method (reference value: 1.22 +/- 0.78%); assay type: functional, Caco-2; parameters: scale not given: the % may be the effect or the level left
Candida albicans [29] = test: Inhibition of cell adhesion of compound pre-treated Candida albicans CAI4 expressing delta-efg1 gene to human Caco2 cells assessed as cell adhesion level at 2 ug/ml pre-incubated for 18 hrs by colony counting method (reference value: 2.1 +/- 3.52%); assay type: functional, Caco-2; parameters: scale not given: the % may be the effect or the level left
Candida albicans [30] = test: Inhibition of cell adhesion of compound pre-treated Candida albicans CAI4 expressing delta-cph1 gene to human Caco2 cells assessed as cell adhesion level at 16 ug/ml pre-incubated by colony counting method (reference value: 1.6 +/- 0.65%); parameters: scale not given: the % may be the effect or the level left

MIC90 (Candida albicans [5]) [µg/mL]	MIC90 (Candida albicans [6]) [µg/mL]	Structure (SMILES)	inhibition of growth at 0.25 µg/mL (Candida albicans [1]) [%]	inhibition of growth at 0.25 µg/mL (Candida albicans [2]) [%]	inhibition of growth at 0.25 µg/mL (Candida albicans [3]) [%]	inhibition of growth at 0.25 µg/mL (Candida albicans [4]) [%]	inhibition of growth at 16 µg/mL (Candida albicans [7]) [%]	inhibition of growth at 16 µg/mL (Candida albicans [8]) [%]	inhibition of growth at 16 µg/mL (Candida albicans [9]) [%]	inhibition of growth at 8 µg/mL (Candida albicans [10]) [%]	inhibition of growth at 8 µg/mL (Candida albicans [11]) [%]	inhibition of growth at 4 µg/mL (Candida albicans [12]) [%]	inhibition of growth at 4 µg/mL (Candida albicans [13]) [%]	inhibition of growth at 2 µg/mL (Candida albicans [14]) [%]	inhibition of growth at 1 µg/mL (Candida albicans [15]) [%]	inhibition of growth at 1 µg/mL (Candida albicans [16]) [%]	inhibition of growth at 1 µg/mL (Candida albicans [17]) [%]	inhibition of growth at 0.5 µg/mL (Candida albicans [18]) [%]	inhibition of growth at 0.5 µg/mL (Candida albicans [19]) [%]	inhibition of growth at 0.5 µg/mL (Candida albicans [20]) [%]	further results
16 (≈ 41.7 µM)	16 (≈ 41.7 µM)	O=[N+]([O-])c1cc(S(=O)(=O)C(Cl)(Cl)Br)ccc1Cl	97.4	96.7	99	98.3	99.6	99.8	99.5	99.8	99.4	98.7	99	99.3	98.8	98.7	99.2	98.7	98.7	99	inhibition of growth at 0.5 µg/mL (Candida albicans [21]): 98.8%; Activity (Candida albicans [22]): 0.99%; Activity (Candida albicans [23]): 0.43%; Activity (Candida albicans [24]): 0.75%; Activity (Candida albicans [25]): 2.2%; Activity (Candida albicans [26]): 0.49%; Activity (Candida albicans [27]): 1.14%; Activity (Candida albicans [28]): 1.02%; Activity (Candida albicans [29]): 0.9%; Activity (Candida albicans [30]): 0.56%
4 (≈ 9.45 µM)	4 (≈ 9.45 µM)	NNc1ccc(S(=O)(=O)C(Cl)(Br)Br)cc1[N+](=O)[O-]	20	98.6	98.6	70	100	99.8	100	99.7	100	100	100	99.1	97.4	98.8	98.8	81.8	97.9	98.8	inhibition of growth at 0.5 µg/mL (Candida albicans [21]): 98.8%; Activity (Candida albicans [22]): 0.81%; Activity (Candida albicans [23]): 2.25%; Activity (Candida albicans [24]): 1.5%; Activity (Candida albicans [25]): 2.66%; Activity (Candida albicans [26]): 0.63%; Activity (Candida albicans [27]): 0.69%; Activity (Candida albicans [28]): 2.74%; Activity (Candida albicans [29]): 1.32%; Activity (Candida albicans [30]): 0.37%

Structure (SMILES)	MIC90 (Candida albicans [5]) [µg/mL]	MIC90 (Candida albicans [6]) [µg/mL]	inhibition of growth at 0.25 µg/mL (Candida albicans [1]) [%]	inhibition of growth at 0.25 µg/mL (Candida albicans [2]) [%]	inhibition of growth at 0.25 µg/mL (Candida albicans [3]) [%]	inhibition of growth at 0.25 µg/mL (Candida albicans [4]) [%]	inhibition of growth at 16 µg/mL (Candida albicans [7]) [%]	inhibition of growth at 16 µg/mL (Candida albicans [8]) [%]	inhibition of growth at 16 µg/mL (Candida albicans [9]) [%]	inhibition of growth at 8 µg/mL (Candida albicans [10]) [%]	inhibition of growth at 8 µg/mL (Candida albicans [11]) [%]	inhibition of growth at 4 µg/mL (Candida albicans [12]) [%]	inhibition of growth at 4 µg/mL (Candida albicans [13]) [%]	inhibition of growth at 2 µg/mL (Candida albicans [14]) [%]	inhibition of growth at 1 µg/mL (Candida albicans [15]) [%]	inhibition of growth at 1 µg/mL (Candida albicans [16]) [%]	inhibition of growth at 1 µg/mL (Candida albicans [17]) [%]	inhibition of growth at 0.5 µg/mL (Candida albicans [18]) [%]	inhibition of growth at 0.5 µg/mL (Candida albicans [19]) [%]	inhibition of growth at 0.5 µg/mL (Candida albicans [20]) [%]	further results
O=[N+]([O-])c1cc(S(=O)(=O)C(Cl)Cl)ccc1Cl	16 (≈ 52.5 µM)	16 (≈ 52.5 µM)	97.7	91.8	95.2	99	99.4	99.4	99.7	99.4	99.4	99.1	99.5	98.1	99.2	98.8	96	99.1	99.4	95.4	inhibition of growth at 0.5 µg/mL (Candida albicans [21]): 99%; Activity (Candida albicans [22]): 1.06%; Activity (Candida albicans [23]): 0.42%; Activity (Candida albicans [24]): 1.68%; Activity (Candida albicans [25]): 2.05%; Activity (Candida albicans [26]): 0.69%; Activity (Candida albicans [27]): 0.97%; Activity (Candida albicans [28]): 0.36%; Activity (Candida albicans [29]): 1.1%; Activity (Candida albicans [30]): 1.03%
